# The list is not random: actives were taken first. Their share in the collection is about 2%.
# PP5 inh – inhibitors of human protein phosphatase 5 (PP5). P53041. purified PP5c, OMFP substrate fluorescence. inhibition, % at 6.7 µM. 0.18% of 320,000 active. AID 1987;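 active = inhibition above the campaign's mean inhibition across all tested compounds plus 3 SD, cut at about 9.5% in these data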;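 also: 0% = DMSO only and 100% = 100 µM cantharidin control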
# GSTO1 counter – GSTO1 inhibition, counter-screen for RBBP9 inhibitors | recombinant GSTO1, activity-based probe fluorescence polarization | inhibition, % at 5.96 µM | 1.1% of 300,000 active | AID 1974;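 active = inhibition above the campaign mean inhibition plus 3 SD, cut at about 35% in these data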;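 also: 0% = GSTO1-1 with DMSO and 100% = wells lacking GSTO1-1 enzyme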
# Fh CTSL1 inh – counter-screen for PFM18AAP inhibitors: inhibitors of F. hepatica cathepsin L1 | 0.49% of 300,000 active | inhibition, % at 5.96 µM | recombinant F. hepatica cathepsin L1, Z-Leu-Arg-MCA fluorescence | AID 1906;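 active = inhibition above the mean of all tested compounds plus 3 SD, set per screening campaign, cut at about 17% in these data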;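 also: 0% = plate median of test compound wells and 100% = 1 µM Z-Phe-Ala-diazomethylketone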
# PAD4 inh – blocks human protein arginine deiminase 4; Q9UM07; inhibition, % at 6.36 µM; 0.41% of 330,000 active; AID 485272; recombinant PAD4, RCA probe fluorescence polarization;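 active = percent inhibition above a cutoff equal to the mean of all tested compounds plus 3 SD, cut at about 15% in these data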;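 also: 0% = PAD4 with RCA probe and DMSO and 100% = probe without PAD4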
# UCH37 inh – blocks the human deubiquitinase UCH37 | purified proteasome/UCH37, Ub-AMC cleavage fluorescence | Q9Y5K5 | AID 588478 | 0.33% of 330,000 active | inhibition, % (test concentration not listed);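 active = mean inhibition over replicate wells above about 20%, limit read from the data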;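 also: 0% = compound-free wells with enzyme and 100% = wells lacking proteasome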
#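 Schedule: 30 min plus 25 min, room temperature / Material: human UCH37 within purified proteasomes / Technique: AMC fluorescence intensity at 355/460 nm / Buffer or medium: pH 7.4 Tris-HCl (50 mM) with ovalbumin, ATP-MgCl2, DTT / Controls: wells without proteasome as full block, compound-free enzyme plus substrate as uninhibited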
# Apaf-1 inh – human Apaf-1 inhibition; inhibition, % at 20 µM; O14727; AID 489030; reconstituted apoptosome caspase-3 activity, DEVD-Rh110 fluorescence; 0.71% of 330,000 active; active = inhibition of at least 40% at 20 µM;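 also: plate controls were DMSO wells for no effect and DEVD-CHO caspase inhibitor wells for full effect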
#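 Material: reconstituted apoptosome with Apaf-1, cytochrome c, caspase-9, procaspase-3, dATP; medium: pH 7.5 Hepes buffer with CHAPS, BSA, DTT; also added: cytochrome c and DEVD-Rh110 substrate; timing: 30 min plus 50 min, RT; signal: Rh110 fluorescence intensity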
# GSTO1 inh conf – GSTO1 (human) inhibition, confirmation | shares compounds with GSTO1 counter | recombinant GSTO1, probe fluorescence polarization | inhibition, % at 5.96 µM | 54% of 2,400 active | AID 2176;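 active = inhibition above the primary screen's cutoff, its mean inhibition plus 3 SD, cut at about 35% in these data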;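 also: loss of polarization as inhibitors block binding of rhodamine sulfonate ester activity probe; 0% = GSTO1 with DMSO and 100% = wells lacking GSTO1 enzyme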
# GSTO1 recomb ABPP – inhibitors of recombinant human GSTO1 | shares compounds with GSTO1 counter | gel ABPP SE-Rh probe fluorescence | inhibition, % at 1 µM | 30% of 130 active | AID 463110;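 active = inhibition of the enzyme GSTO1 above about 75%, limit read from the data; inactive = inhibition below that limit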
# Active calls of the source: *; x = no result given.
SMILES,PP5 inh,GSTO1 counter,Fh CTSL1 inh,PAD4 inh,UCH37 inh,Apaf-1 inh,GSTO1 inh conf,others
CC(=NNC(=O)c1nnn(-c2nonc2N)c1CSc1ccccc1)c1ccc2c(c1)OCO2,x,x,x,x,-4.3,x,x,
CNC(=O)COC(=O)c1cc(-c2ccco2)nc2ccccc12,-2.7,39.7*,-2.5,4.5,-233.8,4.7,8.9,
CCCCCCCCCCOC(=O)C[N+](C)(C)C/C=C(/C)Cl,2.3,1.6,-2.5,-1.6,0.6,32.0,x,
Clc1ccc(-c2nnc(SCc3nc(-c4ccccc4)no3)o2)cc1,1.6,40.0*,0.9,0.2,2.5,14.8,46.0*,
CCOc1cc2c(C#N)c(N3CCNCC3)nc(N)c2c(N)n1,5.6,6.5,4.8,1.6,-288.1,21.0,x,
N#CCSc1nnc(-c2sc3ccccc3c2Cl)o1,2.5,40.2*,1.2,-4.7,0.6,5.2,32.5,
O=C(O)CCCC(=O)NCc1c(Cl)cccc1Sc1ccc(Cl)cc1,0.1,11.2,-1.6,-2.2,6.2,-2.6,x,
Br/C(C=Nn1cnnc1)=C\c1ccccc1,x,x,x,x,1.2,x,x,
CCOc1ccc(CN(C)C(=O)CCl)cc1,-0.3,80.7*,14.1,-4.8,0.2,6.4,97.6*,GSTO1 recomb ABPP=71.0
CC(C)C[C@H](NC(=O)c1nc[nH]c1C(=O)N[C@@H](CC(C)C)C(=O)OC(C)(C)C)C(=O)OCc1ccccc1,5.5,9.8,5.7,9.5,0.4,26.6,x,
O=C(O)Cc1cc(I)c(Oc2ccc(O)c(I)c2)c(I)c1,3.0,62.2*,2.1,-6.9,x,28.0,56.5*,
Cc1cc([N+](=O)[O-])c2c(c1C)C1C=CCC1C(c1ccccn1)N2 (configuration not stated),1.2,52.1*,2.2,-1.2,5.2,9.3,10.2,
COC/C=C/C1=CC2=CC(=O)C(C)(OC(=O)c3cnc4ccccc4n3)C(=O)C2=CN1c1ccc(OC)cc1 (configuration not stated),-0.1,23.1,-6.1,0.6,-1.6,12.4,x,
CN(C)c1ccc(N2CN=C3SCC(=O)N3C2)cc1,0.3,72.1*,-3.9,12.1,2.2,26.1,4.4,
COc1cc(/C=C2/C(=O)c3cccc([N+](=O)[O-])c3C2=O)c(Br)cc1O,2.9,47.1*,-3.0,-6.2,8.4,x,54.8*,
Cc1ccc(-n2c(SCC(=O)NN=Cc3c(C)nn(-c4ccccc4)c3C)nc3ccccc3c2=O)cc1,x,x,x,x,2.8,x,x,
CCc1cccc2c(C(=O)COC(=O)c3ccc([N+](=O)[O-])s3)c[nH]c12,3.9,52.7*,12.4,-17.4,2.1,18.2,26.5,
CCN(CC)S(=O)(=O)c1ccc(NS(=O)(=O)c2ccc3oc(=O)[nH]c3c2)cc1,0.1,44.0*,-3.7,2.7,-1.1,2.6,58.3*,
O=[N+]([O-])c1ccc(/C=N/n2cnc3ccccc32)s1,1.8,55.0*,16.1,-23.2,x,13.4,30.6,
Cc1ccc(C(=O)CSc2nnnn2C(C)C)c(C)c1,3.9,39.4*,-1.3,-1.6,1.3,10.5,37.5*,
O=C(OCC(=O)c1c[nH]c2ccccc12)c1ccc([N+](=O)[O-])s1,6.2,45.5*,1.5,-8.5,8.2,19.2,14.5,
COC(=O)\C(C(C)=O)=C(/C=C/C=C/C=C/N(C)C)N(C)C,2.5,37.6*,-0.2,3.5,9.4,-15.3,-43.8,
O=[N+]([O-])c1ccc(Cl)c(/C=N/n2c(-c3ccncc3)n[nH]c2=S)c1,2.8,49.7*,-3.7,0.4,x,-1.6,9.9,
COc1cc(C=NNC(=S)Nc2cccnc2)cc(OC)c1OC,x,x,x,x,4.8,x,x,
CSc1ccc(C=NNC(=O)c2ccccc2Cl)cc1,x,x,x,x,2.2,x,x,
SMILES,PP5 inh,GSTO1 counter,Fh CTSL1 inh,PAD4 inh,UCH37 inh,Apaf-1 inh,GSTO1 inh conf,others
Cc1ccc(S(=O)(=O)N(C)C(=NS(=O)(=O)c2ccccc2)c2ccccc2)cc1,x,x,x,x,5.7,x,x,
C#CCOCCOCCOCCNc1nc(N2CCN(C(=O)[C@H](Cc3cc4ccccc4[nH]3)n3cc([C@@H](N)C(C)CC)nn3)CC2)nc(N2CCN(C(=O)[C@H](CCCCN)n3cc([C@@H](N)CO)nn3)CC2)n1 (some centres not stated),2.0,-2.1,-1.9,-4.3,4.1,9.5,x,
COc1cc(OC)cc(-c2nc(-c3ccccc3OC)no2)c1,0.4,52.5*,-3.0,3.1,1.4,7.3,6.1,
Cc1nc2ccccn2c1C(=O)NN=Cc1ccc(CNC(=O)C(=O)Nc2ccccc2)o1,x,x,x,x,-0.9,x,x,
O=C(CSc1nnc(-c2ccc(Cl)cc2Cl)n1C1CCCCC1)NC1CCS(=O)(=O)C1 (configuration not stated),2.3,45.1*,2.5,-11.8,1.0,1.9,4.3,
O=c1c2c([N+](=O)[O-])cc([N+](=O)[O-])cc2sn1-c1ccc(Br)cc1,1.4,37.7*,5.1,-9.7,x,14.3,32.5,
COc1ccc(/C=C(\C#N)C(=O)NCCc2ccccc2)cc1OCc1ccccc1,3.3,-0.4,6.3,-1.6,-9.4,22.5,x,
CN(C(=O)CSc1ncnc2sc(-c3ccccc3)cc12)C1CCS(=O)(=O)C1 (configuration not stated),3.6,-10.4,1.1,-4.3,0.0,11.6,x,
O=C(NN=Cc1ccco1)c1ccccn1,x,x,x,x,7.2,x,x,
O=C(CNC(=O)c1cccc(F)c1)NN=C/C=C/c1ccccc1,x,x,x,x,4.2,x,x,
O=c1cc(N2CCc3ccccc3C2)[nH]c(=O)n1-c1ccccc1Cl,2.1,-3.3,-4.0,0.0,12.7,0.4,x,
CN1CCN(CCCNC(=O)c2ccc(/C=C3\Sc4ccccc4N(Cc4ccc(F)cc4)C3=O)cc2)CC1,x,x,x,x,-7.8,x,x,
Cc1nc(C#N)c(NN=Cc2c(F)cccc2Cl)o1,x,x,x,x,5.6,x,x,
CC(=O)N(c1cccc(C)c1)C1SC(=O)N(c2ccccc2)C1=O (configuration not stated),-1.0,22.0,3.1,3.1,1.4,1.6,x,
Cc1nc2c(O)cccc2cc1CO,-0.2,49.9*,2.9,2.0,-0.8,6.4,4.0,
O=c1c(O)c(-c2ccc(O)c(O)c2)oc2cc(O)cc(O)c12,-1.6,56.7*,-0.1,-7.8,5.1,18.8,65.5*,
COc1cc(C=NNC(=O)C2COc3ccccc3O2)ccc1O (configuration not stated),x,x,x,x,-3.5,x,x,
CC1(OC(=O)C2CCCC2)C(=O)C=C2C=C3CCCCN3C=C2C1=O (configuration not stated),4.6,51.4*,12.6,-0.3,3.1,36.1,11.4,
COCCNC(=O)C(=O)N/N=C(\C)CC(=O)Nc1ccc(Cl)cc1Cl,1.6,71.0*,-3.7,-3.1,x,-2.8,7.7,
CC(=NNS(=O)(=O)c1ccc([N+](=O)[O-])cc1)c1ccc(NC(=O)c2ccco2)cc1,x,x,x,x,6.6,x,x,
CCOc1ccc2nc(N3C(=O)/C(=C/c4ccccc4)NC3=S)sc2c1,0.5,58.9*,4.5,3.3,13.7,9.7,55.3*,
O=C(CCl)N(c1ccccc1)C1CCS(=O)(=O)C1 (configuration not stated),-0.2,79.2*,-1.3,0.2,5.5,-6.3,85.1*,GSTO1 recomb ABPP=46.0
CCOC(=O)/C(C#N)=C(C)/C=C1\Sc2ccccc2N1CC,3.1,5.9,6.5,5.4,2.5,3.8,x,
C[C@H](NC(=O)c1nc[nH]c1C(=O)NCCCCCNC(=O)OC(C)(C)C)C(=O)OC(C)(C)C,0.6,4.1,1.4,-4.4,1.5,7.7,x,
N#C/C(=C\c1ccc(O)c([N+](=O)[O-])c1)c1nc2ccccc2s1,x,x,x,x,4.6,x,x,
